# Measurements as given in PubChem BioAssay AID463077 (The Scripps Research Institute Molecular Screening Center, 2010).
# Calls of active or inactive are those of the source.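 The calls were made as follows: active = compounds whose half-inhibition concentration IC50 on CK1 delta kinase is at most 1 µM; inactive = the rest.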
# Target: Casein kinase I isoform delta (Homo sapiens) (UniProt P48730)
# Experiment: inhibition of casein kinase 1 delta activity – biochemical, radioactive 33P-ATP, purified kinase, powder samples, late-stage follow-up (AID 463077)
# Settings: purified CK1d, 33P-ATP filter-binding, CK1tide
# In short: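 Evaluation: IC50 from radioactivity signal ratios plotted against compound concentration; Test system: purified human CK1d kinase; Reagent: 20 µM CK1tide with radiolabelled ATP; Times: kinase reaction run 120 min at room temperature; Buffer or medium: HEPES reaction buffer at pH 7.5, 1% DMSO; Detection: filter-binding measurement of 33P label incorporated into peptide.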
# Sequence of Casein kinase I isoform delta (Homo sapiens) (P48730 whole entry, looked up, canonical isoform): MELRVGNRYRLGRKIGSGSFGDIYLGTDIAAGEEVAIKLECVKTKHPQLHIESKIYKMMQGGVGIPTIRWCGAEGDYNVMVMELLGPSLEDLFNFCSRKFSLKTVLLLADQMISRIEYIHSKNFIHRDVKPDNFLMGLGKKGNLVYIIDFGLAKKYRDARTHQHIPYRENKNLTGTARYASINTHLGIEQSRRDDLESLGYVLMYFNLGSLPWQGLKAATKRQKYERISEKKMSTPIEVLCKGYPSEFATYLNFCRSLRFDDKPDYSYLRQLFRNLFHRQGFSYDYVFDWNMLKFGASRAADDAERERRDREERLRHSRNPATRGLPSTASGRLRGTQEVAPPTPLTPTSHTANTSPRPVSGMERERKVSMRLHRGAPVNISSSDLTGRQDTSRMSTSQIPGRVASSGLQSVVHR
row,SMILES,IC50
1,O=[N+]([O-])c1cccc2[nH]c(CNc3nc(N4CCOCC4)nc4c3ncn4-c3ccsc3)nc12,49 nM
2,Fc1ccc2nc(CNc3nc(N4CCOCC4)nc4c3ncn4-c3ccsc3)[nH]c2c1,50 nM
3,N#Cc1ccc2nc(CNc3nc(N4CCOCC4)nc4c3ncn4-c3ccsc3)[nH]c2c1,11 nM
4,CCOC(=O)c1cccc2[nH]c(CNc3nc(N4CCOCC4)nc4c3ncn4-c3ccsc3)nc12,361 nM
5,FC(F)(F)c1cccc2[nH]c(CNc3nc(N4CCOCC4)nc4c3ncn4-c3ccsc3)nc12,128 nM
6,O=[N+]([O-])c1ccc2nc(CNc3nc(N4CCOCC4)nc4c3ncn4-c3ccsc3)[nH]c2c1,21 nM
7,Cc1ccnc(NC(=O)CCCOc2cc(=O)n(C)c3ccccc23)c1,inactive
8,Clc1ccc2nc(CNc3nc(N4CCOCC4)nc4c3ncn4-c3ccsc3)[nH]c2c1,105 nM

# Next, values leading:
row,IC50,SMILES
1,815 nM,CC(C)n1cnc2c(NCc3nc4c([N+](=O)[O-])cccc4[nH]3)nc(N3CCOCC3)nc21
2,161 nM,c1ccc2[nH]c(CNc3nc(N4CCOCC4)nc4c3ncn4-c3ccsc3)nc2c1
3,13 nM,FC(F)(F)c1ccc2nc(CNc3nc(N4CCOCC4)nc4c3ncn4-c3ccsc3)[nH]c2c1
4,129 nM,c1ccc2cc3[nH]c(CNc4nc(N5CCOCC5)nc5c4ncn5-c4ccsc4)nc3cc2c1
5,17 nM,COc1ccc2nc(CNc3nc(N4CCOCC4)nc4c3ncn4-c3ccsc3)[nH]c2c1
